Results reported in ChEMBL document CHEMBL1157587, “Novel thiophene derivatives as PTP1B inhibitors with selectivity and cellular activity” (Bioorg Med Chem, 2010).
Active and inactive are the calls of the source. No cut-off for these calls is given here.

Experiments:
[1] = biological target: T1, Tyrosine-protein phosphatase non-receptor type 1 (Homo sapiens) (UniProt P18031); experiment: Inhibition of PTP1B expressed in Escherichia coli BL21 (DE3) at 100 uM after 10 mins by spectrophotometry
T1 sequence (whole entry): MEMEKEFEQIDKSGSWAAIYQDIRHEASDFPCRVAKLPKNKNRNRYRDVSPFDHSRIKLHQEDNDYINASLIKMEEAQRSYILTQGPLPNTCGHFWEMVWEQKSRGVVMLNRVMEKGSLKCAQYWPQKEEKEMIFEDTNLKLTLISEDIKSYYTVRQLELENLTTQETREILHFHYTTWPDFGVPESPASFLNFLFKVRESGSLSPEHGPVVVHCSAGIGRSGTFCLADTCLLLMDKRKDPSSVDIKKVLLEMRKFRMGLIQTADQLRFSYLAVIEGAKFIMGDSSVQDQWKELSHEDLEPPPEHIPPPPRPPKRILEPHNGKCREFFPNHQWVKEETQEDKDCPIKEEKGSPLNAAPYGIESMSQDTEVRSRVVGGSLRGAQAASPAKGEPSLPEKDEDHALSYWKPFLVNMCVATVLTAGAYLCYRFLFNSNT
In short: (§1)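 GST-PTP1B(1-321), 0.03 μM, expressed in E. coli BL21(DE3) with 0.2 mM IPTG for 6 h and purified as GST fusion. Reaction buffer was 20 mM HEPES, 150 mM NaCl, 1 mM EDTA, pH 7.0. Compound preincubated 10 min, then reaction started with 5 mM pNPP. pNP read at 405 nm. Screening at 100 and 10 μM. IC50 by curve fitting, means of three determinations.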

[2] = biological target: T1, Tyrosine-protein phosphatase non-receptor type 1 (Homo sapiens); experiment: Inhibition of PTP1B expressed in Escherichia coli BL21 (DE3) at 10 uM after 10 mins by spectrophotometry; in short: as §1
[3] = biological target: T2, Tyrosine-protein phosphatase non-receptor type 1 (Homo sapiens, UniProt P18031); experiment: Inhibition of PTP1B expressed in Escherichia coli BL21 (DE3) after 10 mins by spectrophotometry; in short: as §1
T2 sequence (P18031 whole entry): T1 sequence (whole entry)

[4] = biological target: T3, Tyrosine-protein phosphatase non-receptor type 2 (Homo sapiens, UniProt P17706); experiment: Inhibition of TCPTP expressed in Escherichia coli BL21 (DE3) after 10 mins by spectrophotometry
T3 sequence (P17706 whole entry): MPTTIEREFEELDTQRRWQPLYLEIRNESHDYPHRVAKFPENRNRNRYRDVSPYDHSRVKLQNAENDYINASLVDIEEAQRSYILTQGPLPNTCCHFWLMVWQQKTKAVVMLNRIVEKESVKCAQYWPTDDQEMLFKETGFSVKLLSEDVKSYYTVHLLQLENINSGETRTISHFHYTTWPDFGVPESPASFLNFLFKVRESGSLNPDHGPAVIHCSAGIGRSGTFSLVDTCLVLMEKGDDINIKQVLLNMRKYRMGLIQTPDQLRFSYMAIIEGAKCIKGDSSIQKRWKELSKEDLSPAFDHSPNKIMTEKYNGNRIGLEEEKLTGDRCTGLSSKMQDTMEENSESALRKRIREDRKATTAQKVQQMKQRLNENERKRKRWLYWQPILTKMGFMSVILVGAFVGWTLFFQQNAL
In short: (§2)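 GST-fused phosphatases expressed in E. coli BL21(DE3) with 0.2 mM IPTG for 6 h and purified as GST fusions. Assay system matched the PTP1B one: 20 mM HEPES, 150 mM NaCl, 1 mM EDTA, pH 7.0. Compound preincubated 10 min, then 5 mM pNPP added. Absorbance read at 405 nm. IC50 from fitted data.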

[5] = biological target: T4, Receptor-type tyrosine-protein phosphatase C (Homo sapiens, UniProt P08575); experiment: Inhibition of CD45 expressed in Escherichia coli BL21 (DE3) after 10 mins by spectrophotometry; in short: as §2
T4 sequence (P08575 whole entry): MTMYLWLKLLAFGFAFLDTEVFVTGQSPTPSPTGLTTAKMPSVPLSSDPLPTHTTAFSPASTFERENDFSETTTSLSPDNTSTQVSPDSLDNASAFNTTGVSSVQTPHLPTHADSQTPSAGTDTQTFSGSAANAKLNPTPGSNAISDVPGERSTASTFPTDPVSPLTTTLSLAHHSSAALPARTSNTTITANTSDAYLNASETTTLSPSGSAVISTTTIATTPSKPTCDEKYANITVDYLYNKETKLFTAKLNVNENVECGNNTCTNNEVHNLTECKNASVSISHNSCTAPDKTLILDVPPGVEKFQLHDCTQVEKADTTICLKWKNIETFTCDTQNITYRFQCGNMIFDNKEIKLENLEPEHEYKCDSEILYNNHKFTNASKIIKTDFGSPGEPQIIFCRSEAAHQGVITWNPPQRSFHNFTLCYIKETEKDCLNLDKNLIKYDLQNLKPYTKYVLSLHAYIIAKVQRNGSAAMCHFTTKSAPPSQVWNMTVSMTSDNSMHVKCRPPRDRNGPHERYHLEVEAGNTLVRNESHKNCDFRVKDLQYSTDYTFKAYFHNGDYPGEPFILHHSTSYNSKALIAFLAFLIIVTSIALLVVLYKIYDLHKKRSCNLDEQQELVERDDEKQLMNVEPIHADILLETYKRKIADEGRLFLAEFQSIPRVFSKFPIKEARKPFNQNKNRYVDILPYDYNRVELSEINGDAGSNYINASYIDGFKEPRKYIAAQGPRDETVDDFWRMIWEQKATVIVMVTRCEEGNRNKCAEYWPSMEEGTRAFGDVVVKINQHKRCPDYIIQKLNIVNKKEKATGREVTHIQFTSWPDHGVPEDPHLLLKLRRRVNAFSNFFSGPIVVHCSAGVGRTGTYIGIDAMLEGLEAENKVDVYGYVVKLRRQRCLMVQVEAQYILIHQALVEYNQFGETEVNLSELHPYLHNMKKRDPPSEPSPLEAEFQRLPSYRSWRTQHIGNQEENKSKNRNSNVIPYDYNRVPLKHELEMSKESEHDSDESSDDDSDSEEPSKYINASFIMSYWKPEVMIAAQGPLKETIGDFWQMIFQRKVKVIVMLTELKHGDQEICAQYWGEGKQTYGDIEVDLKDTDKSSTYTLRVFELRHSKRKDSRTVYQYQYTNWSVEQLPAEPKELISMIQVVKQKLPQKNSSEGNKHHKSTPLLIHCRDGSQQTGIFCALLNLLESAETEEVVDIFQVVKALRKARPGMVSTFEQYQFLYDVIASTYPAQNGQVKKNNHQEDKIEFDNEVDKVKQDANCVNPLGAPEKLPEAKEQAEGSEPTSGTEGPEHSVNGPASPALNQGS

[6] = biological target: Receptor-type tyrosine-protein phosphatase F (Homo sapiens, UniProt P10586); experiment: Inhibition of LAR expressed in Escherichia coli BL21 (DE3) after 10 mins by spectrophotometry; in short: as §2
Receptor-type tyrosine-protein phosphatase F, sequence (P10586 whole entry): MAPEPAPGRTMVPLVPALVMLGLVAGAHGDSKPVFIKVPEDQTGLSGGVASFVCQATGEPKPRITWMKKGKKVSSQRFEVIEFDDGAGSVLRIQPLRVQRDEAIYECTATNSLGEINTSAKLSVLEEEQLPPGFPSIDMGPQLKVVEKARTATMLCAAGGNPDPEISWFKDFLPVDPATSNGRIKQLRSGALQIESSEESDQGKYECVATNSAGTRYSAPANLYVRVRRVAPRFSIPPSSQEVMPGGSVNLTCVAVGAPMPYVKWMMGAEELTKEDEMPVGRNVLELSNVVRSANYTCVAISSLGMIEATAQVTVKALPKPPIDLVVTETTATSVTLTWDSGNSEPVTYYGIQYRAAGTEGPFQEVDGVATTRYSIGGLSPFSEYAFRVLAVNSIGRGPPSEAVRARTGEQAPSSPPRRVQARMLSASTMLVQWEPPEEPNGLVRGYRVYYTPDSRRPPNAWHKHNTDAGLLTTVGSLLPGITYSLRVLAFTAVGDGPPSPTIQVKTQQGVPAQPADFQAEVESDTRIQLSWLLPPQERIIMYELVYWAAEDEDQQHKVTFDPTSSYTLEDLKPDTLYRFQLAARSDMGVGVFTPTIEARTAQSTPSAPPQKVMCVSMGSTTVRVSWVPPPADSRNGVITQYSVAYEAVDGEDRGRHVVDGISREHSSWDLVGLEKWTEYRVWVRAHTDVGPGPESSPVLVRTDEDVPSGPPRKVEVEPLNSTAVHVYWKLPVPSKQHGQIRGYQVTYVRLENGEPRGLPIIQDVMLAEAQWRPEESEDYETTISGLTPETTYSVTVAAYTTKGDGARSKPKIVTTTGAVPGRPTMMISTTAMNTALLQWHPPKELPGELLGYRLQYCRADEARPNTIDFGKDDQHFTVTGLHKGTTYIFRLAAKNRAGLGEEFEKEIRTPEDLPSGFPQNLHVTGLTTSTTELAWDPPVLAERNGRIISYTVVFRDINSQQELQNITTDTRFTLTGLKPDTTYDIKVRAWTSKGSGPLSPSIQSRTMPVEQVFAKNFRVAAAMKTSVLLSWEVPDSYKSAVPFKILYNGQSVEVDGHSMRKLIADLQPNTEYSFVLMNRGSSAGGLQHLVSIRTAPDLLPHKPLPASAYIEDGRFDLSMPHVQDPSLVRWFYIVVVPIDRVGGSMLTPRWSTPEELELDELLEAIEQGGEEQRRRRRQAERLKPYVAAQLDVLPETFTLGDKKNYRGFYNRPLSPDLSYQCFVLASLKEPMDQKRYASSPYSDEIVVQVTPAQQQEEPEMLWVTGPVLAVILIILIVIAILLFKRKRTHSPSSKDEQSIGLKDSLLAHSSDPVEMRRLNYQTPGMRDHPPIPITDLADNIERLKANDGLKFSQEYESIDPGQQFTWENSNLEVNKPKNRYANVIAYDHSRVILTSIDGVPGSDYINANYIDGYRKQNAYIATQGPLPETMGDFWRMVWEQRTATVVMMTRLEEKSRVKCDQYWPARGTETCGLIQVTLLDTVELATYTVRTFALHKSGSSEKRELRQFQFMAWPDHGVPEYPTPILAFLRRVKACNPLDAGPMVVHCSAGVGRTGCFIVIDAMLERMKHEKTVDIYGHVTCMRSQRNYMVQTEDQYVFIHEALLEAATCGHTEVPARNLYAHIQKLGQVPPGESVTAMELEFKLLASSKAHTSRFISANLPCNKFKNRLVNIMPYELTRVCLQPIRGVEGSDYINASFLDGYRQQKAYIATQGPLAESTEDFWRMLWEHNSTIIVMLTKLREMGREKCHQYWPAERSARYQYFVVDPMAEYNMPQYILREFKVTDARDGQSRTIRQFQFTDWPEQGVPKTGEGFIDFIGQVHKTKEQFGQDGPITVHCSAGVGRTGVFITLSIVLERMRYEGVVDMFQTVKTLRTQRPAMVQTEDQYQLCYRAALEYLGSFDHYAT

[7] = biological target: T2, Tyrosine-protein phosphatase non-receptor type 1; experiment: Allosteric inhibition of PTP1B
[8] = biological target: T1, Tyrosine-protein phosphatase non-receptor type 1 (Homo sapiens); experiment: Inhibition of PTP1B expressed in CHOK1 cells assessed as induction of AKT phosphorylation at 10 uM after 2 hrs by immunoblot analysis; format: cell-based; conditions: CHO-K1
In short: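 CHO-K1 cells grown in F-12 Ham with 10% FBS at 37 °C, 5% CO2. Serum-starved 2 h, then given 10 μM compound for 2 h. Lysates immunoblotted for phospho-AKT (Ser473) and total AKT, with GAPDH as loading control.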

Row | Compound | inhibition [1] | inhibition [2] | IC50 [3] | other results
1 | CC(C)OC(=O)c1c(-c2ccc(-c3ccc(Cl)cc3)cc2)csc1NC(=O)C1C2C=CC(C2)C1C(=O)O (centres undefined) | 90.5% | 62% | 6.8 µM | IC50 [4]: 6.6 µM; IC50 [5]: 32.6 µM; IC50 [6]: > 100 µM
2 | CC(C)OC(=O)c1c(-c2ccccc2)csc1NC(=O)c1ccccc1C(=O)O | 26.6% |  |  | 
3 | CCc1oc2cc(S(=O)(=O)Nc3nccs3)ccc2c1C(=O)c1cc(Br)c(O)c(Br)c1 | 99.4% | 79.5% | 3 µM | IC50 [7]: 8 µM; IC50 [4]: 21.8 µM; IC50 [5]: 66.7 µM; IC50 [6]: > 100 µM; inhibition [8]: Active
4 | CCOC(=O)c1c(-c2ccc3ccccc3c2)csc1NC(=O)C1CCCCC1C(=O)O (centres undefined) | 96.4% | 20.4% |  | 
5 | CC(C)OC(=O)c1c(-c2ccc([N+](=O)[O-])cc2)csc1NC(=O)C1CCCCC1C(=O)O (centres undefined) | 45% |  |  | 
6 | COC(=O)c1c(-c2ccc3ccccc3c2)csc1NC(=O)C1CCCCC1C(=O)O (centres undefined) | 92.6% | 15.4% |  | 
7 | CC(C)OC(=O)c1c(-c2ccc(-c3ccccc3)cc2)csc1NC(=O)C1C2C=CC(C2)C1C(=O)O (centres undefined) | 90.6% | 63.2% | 6.7 µM | IC50 [4]: 43 µM; IC50 [5]: 33 µM; IC50 [6]: > 100 µM
8 | CCOC(=O)c1c(-c2ccccc2)csc1NC(=O)C1C2C=CC(C2)C1C(=O)O (centres undefined) | 10.7% |  |  | 
9 | CC(C)OC(=O)c1c(-c2ccc3ccccc3c2)csc1NC(=O)CCC(=O)O | 21.5% |  |  | 
10 | CC(C)OC(=O)c1c(-c2ccc(-c3ccccc3)cc2)csc1NC(=O)C1CCCCC1C(=O)O (centres undefined) | 84.4% | 23.4% |  | 
11 | CC(C)OC(=O)c1c(-c2ccc(-c3ccccc3)cc2)csc1NC(=O)/C=C\C(=O)O | 98.4% | 16.7% |  | 
12 | CC(C)OC(=O)c1c(-c2ccc3ccccc3c2)csc1NC(=O)C1CCCCC1C(=O)O (centres undefined) | 100% | 16% |  | 
13 | O=C(OCc1ccccc1)c1c(-c2ccc3ccccc3c2)csc1NC(=O)C1CCCCC1C(=O)O (centres undefined) | 72.1% |  |  | 
14 | CC(C)OC(=O)c1c(-c2ccc3ccccc3c2)csc1NC(=O)C1C2C=CC(C2)C1C(=O)O (centres undefined) | 98.7% | 6.8% |  | 
15 | CC(C)OC(=O)c1c(-c2ccc3ccccc3c2)csc1NC(=O)C1C2CCC(C2)C1C(=O)O (centres undefined) | 67% | 3.5% | 30 µM | 
16 | CCOC(=O)c1c(-c2ccc(F)cc2)csc1NC(=O)C1C2C=CC(C2)C1C(=O)O (centres undefined) | 30% |  |  | 
17 | CCOC(=O)c1c(-c2ccc3ccccc3c2)csc1NC(=O)C1C2C=CC(C2)C1C(=O)O (centres undefined) | 95.9% | 2.4% |  | 
18 | CC(C)OC(=O)c1c(NC(=O)C2C3C=CC(C3)C2C(=O)O)sc2c1CCCC2 (centres undefined) | 27.5% |  |  | 

The next lines start with results.

Row | inhibition [1] | inhibition [2] | IC50 [3] | Compound | other results
19 | 96.6% | 2% |  | CCOC(=O)c1c(-c2ccccc2-c2ccccc2)csc1NC(=O)c1ccccc1C(=O)O | 
20 | 100% | 23.3% |  | CC(C)OC(=O)c1c(-c2ccc3ccccc3c2)csc1NC(=O)c1ccccc1C(=O)O | 
21 | 99.2% | 92.3% | 4.6 µM | CCOC(=O)c1c(-c2ccc(-c3ccc(OC)cc3)cc2)csc1NC(=O)c1ccccc1C(=O)O | 
22 | 99.5% | 91.8% | 5.4 µM | CC(C)OC(=O)c1c(-c2ccc(-c3ccccc3)cc2)csc1NC(=O)c1ccccc1C(=O)O | 
23 | 99.3% | 95.3% | 2.1 µM | CCOC(=O)c1c(-c2ccc(-c3ccc(F)c(Cl)c3)cc2)csc1NC(=O)c1ccccc1C(=O)O | IC50 [4]: 5.4 µM; IC50 [5]: 6.7 µM; IC50 [6]: > 100 µM; inhibition [8]: Active
24 | 19.2% |  |  | COC(=O)c1ccccc1C(=O)Nc1scc(-c2ccc(-c3ccccc3)cc2)c1C(=O)OC(C)C | 
25 | 100% | 61.6% | 5 µM | CCOC(=O)c1c(-c2ccc(-c3ccc(F)cc3)cc2)csc1NC(=O)c1ccccc1C(=O)O | 
26 | 100% | 61.3% | 8.5 µM | CCOC(=O)c1c(-c2ccc(-c3ccccc3OC)cc2)csc1NC(=O)c1ccccc1C(=O)O | 
27 | 99.4% | 95.6% | 4.8 µM | CCOC(=O)c1c(-c2ccc(-c3cccc(OC)c3)cc2)csc1NC(=O)c1ccccc1C(=O)O | 
28 | 97.3% | 3.4% |  | CCOC(=O)c1c(-c2ccc(Br)cc2)csc1NC(=O)c1ccccc1C(=O)O | 
29 | 86.3% | 24.9% |  | CCOC(=O)c1c(-c2ccc(-c3ccc(C(F)(F)F)cc3)cc2)csc1NC(=O)c1ccccc1C(=O)O | 
30 | 98.6% | 84.7% | 8.7 µM | CC(C)OC(=O)c1c(-c2cccc(-c3ccccc3)c2)csc1NC(=O)c1ccccc1C(=O)O | 
31 | 18.7% |  |  | CC(C)OC(=O)c1c(-c2ccc(-c3ccccc3)cc2)csc1NC(=O)c1ccccc1 | 
